Rows were chosen to be rich in hits. Some 1.9% of all compounds tested hit in one or more screens of this group.
bCat nuc transl – modulators of beta-catenin nuclear translocation, primary screen, imaging, HeLa cells, immunofluorescence, high-content. 0.3% of 190,000 active. nuclear translocation activity, % at 5 µM. AID 1665, 2009;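 active means nuclear translocation activity above 50% at 5 µM, with a well cell count of 50 or more; inconclusive means wells under 50 cells across six images, flagged as toxic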;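 further: per-cell ratio of nuclear to cytoplasmic median beta-catenin stain intensity; plate controls were DMSO negative control for no effect and GSK-3 inhibitor IX positive control for full effect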
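System: HeLa cells, endogenous beta-catenin; compound dosing: 5 µM primary single dose, 0.1% DMSO, 0.02–20 µM confirmation series; incubation: 24 h compound exposure at 37°C, 5% CO2; signal: beta-catenin immunofluorescence imaging with DAPI; evaluation: % activation, nuclear-to-cytoplasmic median beta-catenin signal ratio per cell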
MT stabilize HCS – microtubule stabilizers in HeLa cells, primary screen, imaging, high-content imaging; 0.83% of 200,000 active; HeLa tubulin immunostaining HCS, 24 h; share of cells brighter than vehicle mean+2SD; AID 2205, 2009; % tubulin-high responders, % at 10 µM;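 active means plate Z-score above 3 for both tubulin-high and condensed-nucleus cell shares, with cell loss under 80%, at 10 µM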;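 further: anti alpha tubulin signal scored within the nucleus-defined area of each cell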
Autophagy mod – autophagy modulators in MEF cells, primary screen, imaging, high-content, MEF GFP-LC3; MEF GFP-LC3 puncta imaging; test concentration mostly 10 µM; calls only at 10 µM (by protocol); 0.98% of 190,000 active;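 active means percentage of spot-positive cells more than 3 SD above its plate mean, without a fluorescence outlier flag or 80% toxicity; inconclusive means no clear call, values can overlap the other calls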;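 further: spot-positive cell cutoff set from DMSO-treated cells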
Insulin prom up – insulin promoter activators in MIN6 cells, imaging, high-content screening, mouse beta cells. 0.3% of 190,000 active. MIN6 insulin promoter-GFP reporter; active compounds read high. z-score at 5 µM;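 active means z-score above 3 at 5 µM with at least 500 cells counted in the well; inconclusive means wells under 500 cells, flagged as cytotoxic or low count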
Furin inh – human furin inhibitors, primary screen, biochemical, fluorescence intensity; purified furin, fluorogenic substrate cleavage; inhibition, % at 20 µM or 30 µM; 0.061% of 220,000 active; in the data active means inhibition above about 25%
Target sequence (P09958 108-714 limits assumed): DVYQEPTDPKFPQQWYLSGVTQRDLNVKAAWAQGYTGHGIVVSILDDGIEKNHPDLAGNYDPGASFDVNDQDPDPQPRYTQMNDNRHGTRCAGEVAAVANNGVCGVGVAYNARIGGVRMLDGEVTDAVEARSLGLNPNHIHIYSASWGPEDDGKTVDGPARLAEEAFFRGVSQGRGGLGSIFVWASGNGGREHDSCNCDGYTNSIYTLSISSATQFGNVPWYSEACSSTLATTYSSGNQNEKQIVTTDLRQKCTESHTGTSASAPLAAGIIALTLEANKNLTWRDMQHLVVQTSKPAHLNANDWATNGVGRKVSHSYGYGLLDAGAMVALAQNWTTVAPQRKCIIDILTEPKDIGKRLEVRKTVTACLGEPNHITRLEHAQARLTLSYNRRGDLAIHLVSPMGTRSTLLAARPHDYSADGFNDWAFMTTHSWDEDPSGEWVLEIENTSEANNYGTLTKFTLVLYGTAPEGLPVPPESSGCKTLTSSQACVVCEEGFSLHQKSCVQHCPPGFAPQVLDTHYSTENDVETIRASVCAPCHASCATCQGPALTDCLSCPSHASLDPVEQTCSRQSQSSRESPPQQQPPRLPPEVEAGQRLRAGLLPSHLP
HSV replic up – enhancers of HSV replication in host cells, fold increase, host cell viability. HSV replication augmentation in cells. AID 1956, 2009. maximum fold increase. 0.005% of 220,000 active; in the data active means maximum fold increase above about 1.5; inconclusive means no clear call, values can overlap the other calls; tested in PC3 cells
Active calls of the source: *; i = inactive; ? = inconclusive; / = not tested or not shown; + = active, no number.

SMILES | bCat nuc transl | MT stabilize HCS | Autophagy mod | Insulin prom up | Furin inh | HSV replic up
COc1ccc(/C=C(\C#N)C(=O)OCC(=O)NC(=O)NCCC(C)C)cc1 | -5.2 | 2.0 | i | / | -12.8 | i
CCc1ccc2nc(Nc3nc(COC)cc(=O)[nH]3)nc(C)c2c1 | 0.2 | 1.8 | i | -1.2 | -10.1 | i
O=C(O)COc1ccccc1/C=N/NC(=O)CN1CCN(Cc2ccc(Cl)cc2)CC1 | 1.1 | / | / | 0.01 | -16.1 | i
CC(C)CC(NS(=O)(=O)c1ccccc1)C(=O)O (centres undefined) | -3.8 | 1.4 | i | -0.07 | -21.8 | i
CN(Cc1cc2ccccc2[nH]c1=O)C(=O)COc1ccccc1 | -1.4 | / | / | 0.35 | -13.4 | i
Cc1ccc(NC(=O)c2cccc(OCc3c(C)noc3C)c2)cc1 | / | 0.7 | i | -0.02 | -17.5 | i
Cc1ccc(C(=O)CC2(O)C(=O)N(C)c3ccccc32)o1 (centres undefined) | / | 6.8 | + | 1.87 | -19.2 | i
Cn1c(=O)[nH]c(=O)c2c1nc(NC1CCCCC1)n2CC(=O)NC1CCCCC1 | / | 3.3 | + | -0.11 | -9.2 | i
CCc1ccc(NC(=O)/C(C#N)=C/c2cc3ccc(C)cc3nc2N2CCOCC2)cc1 | / | 3.3 | + | 0.55 | -7.2 | i
COc1ccccc1NS(=O)(=O)c1cc(NC(=O)CCC(=O)c2cccs2)ccc1Cl | 0.5 | 2.4 | i | 0.17 | -15.3 | i
O=C(Nc1ccc(N2CCCCC2)cc1)c1cc([N+](=O)[O-])cc([N+](=O)[O-])c1 | -0.8 | 1.2 | + | -0.65 | -16.7 | i
COc1ccc(CNC(=O)CN2C(=O)C3C4C=CC(C4)C3C2=O)cc1 (centres undefined) | / | 2.5 | + | -0.09 | -20.8 | i
Cc1noc(C)c1C1(O)CCCCCCCCCCC1 | 2.1 | 4.9 | i | -0.47 | -12.6 | i
CCN(CC)c1ccc(/C=C/c2cc(-c3ccccc3)c3ccccc3n2)cc1 | / | / | / | 15.3* | -8.5 | ?
S=C1NCCc2ccc(Cl)cc2C1c1ccccc1Cl (centres undefined) | -2.5 | 2.0 | i | -1.14 | -17.3 | ?
CCS(=O)(=O)Nc1ccc(C2=NN(C(=S)Nc3ccccc3)C(c3ccco3)C2)cc1 (centres undefined) | 0.3 | 21.8* | i | -0.92 | -16.6 | i
O=C1N/C(=C/c2ccc(Br)s2)C(=O)N1c1ccccc1 | 0.4 | 1.7 | + | -0.35 | -17.3 | i
COc1cc2cc(C)c3nnc(SCC(=O)Nc4cc(C)on4)n3c2cc1OC | 0.8 | 1.1 | i | 5.98* | -11.8 | i
Cc1c(N=C2N=C(NC(=O)Nc3ccc(Cl)cc3)c3ccccc32)c(=O)n(-c2ccccc2)n1C | -0.3 | 5.5 | + | 0.04 | 5.9 | i
CCc1ccc(-c2cc(C(F)(F)F)n3nc(C(=O)Nc4c(C)nn(Cc5ccccc5C)c4C)cc3n2)s1 | 1.8 | 2.9 | + | 0.03 | -3.6 | i
O=C(Nc1ccc(Cc2ccncc2)cc1)c1ccc(Br)o1 | 1.8 | 2.9 | + | -0.13 | 7.7 | i
Cc1ccc(-c2csc3nc4c5ccccc5c(NCCCN(C)C)nn4c(=O)c23)cc1 | 6.1 | 76.9* | + | -0.3 | -42.1 | i
Cc1c(Cl)cccc1NC(=S)NCCc1ccc(C(F)(F)F)cc1 | 0.0 | 4.2 | i | -0.43 | -5.5 | i
COc1ccc(OC)c(Nc2cc(C)nc3nc(C)nn23)c1 | 7.7 | 16.0* | i | -0.65 | -24.8 | i
CCOc1cc(/C=N/NC(=O)C(=O)NCc2cccnc2)ccc1O | -0.7 | 2.0 | i | -0.17 | 5.8 | i
SMILES | bCat nuc transl | MT stabilize HCS | Autophagy mod | Insulin prom up | Furin inh | HSV replic up
CCCNC(=S)N1CCC(C(=O)c2ccc(OC)cc2)CC1 | / | 2.1 | i | -0.3 | -14.4 | i
CCN(CC)c1ccc(C(=O)OCC(=O)Nc2ccccc2-c2ccccc2)cc1 | / | 3.1 | i | -1.31 | 0.4 | i
CCOC(=O)c1[nH]c(C)c(C(=O)Nc2ccccc2F)c1C | -0.2 | 33.6* | + | -0.15 | -17.9 | /
Cc1c(C(=O)OCc2ccccc2)[nH]c2c1C(=O)CC(c1ccco1)C2 (centres undefined) | 119.8* | 6.8 | i | 0.96 | -28.6 | i
Cc1ccc(NC2=Nc3ccccc3N3C2=Nc2c(c(C)nn2-c2ccccc2)C3c2ccc(O)c(O)c2)cc1 (centres undefined) | 5.4 | 4.2 | + | 0.49 | -27.3 | /
C/C(Cl)=C/Cn1c(SCC(C)C)nc2c1c(=O)[nH]c(=O)n2C | -1.2 | / | / | -0.58 | / | i
CCc1ccc2nc(SCC(=O)N3CC(=O)Nc4ccccc43)c(C#N)cc2c1 | -1.3 | 14.5 | + | 2.04 | -24.0 | i
CC(C)c1ccc(NC(=O)c2ccc(NS(C)(=O)=O)cc2)cc1 | 8.9 | 1.1 | + | -0.47 | -6.8 | i
COc1ccc(-c2cc(C(=O)N3CCN(c4ccccn4)CC3)c3ccccc3n2)cc1 | -0.5 | 29.2* | i | -0.86 | -26.9 | i
COc1cccc(-n2c(SCC(=O)Nc3cc(C)on3)nc3ccccc3c2=O)c1 | 1.3 | 2.5 | i | 0.13 | -10.8 | i
COc1cc(/C=C2\NC(=S)N(C)C2=O)ccc1O | 1.9 | 2.6 | i | 2.63 | -13.4 | ?
Cc1ccc(C)c(CSc2nc3[nH]ncc3c(=O)[nH]2)c1 | 20.6 | 22.9* | i | -0.25 | -16.7 | i
CCOC(=O)c1c(C)[nH]c(C(=O)OCC(=O)N2CCc3ccccc32)c1C | -4.1 | 4.5 | + | 0.62 | 2.4 | /
COc1cc(NC(=O)COc2ccc(Cl)cc2)ccc1NC(=O)C(C)C | 0.8 | / | / | -0.85 | -29.5 | i
Cc1ncc(CN2CCN(CCC(C)C)C(CCO)C2)s1 (centres undefined) | -0.5 | 2.8 | i | 0.03 | -17.9 | i
CC(C)n1cc(/C=N\NC(=O)c2cc3c(ccc4ccccc43)o2)c2ccccc21 | -1.5 | 7.6 | i | -0.2 | -8.5 | i
CCc1n[n+](CC(=O)c2ccccc2)c(N)s1 | 2.8 | 5.8 | i | 0.8 | -23.2 | i
CCC(C)(C(=O)NC1CCCC1)N(C(=O)CNC(C)=O)c1ccccc1 (centres undefined) | -0.4 | 5.9 | i | 3.46* | -28.7 | i
CC(C)(C)c1ccc(C2CC2C(=O)N/N=C\c2ccc[nH]2)cc1 (centres undefined) | 7.9 | 10.6 | i | -2.83 | -30.7 | i
CC1=NNC(=O)C1CC(=O)N/N=C/c1ccc(C)o1 (centres undefined) | -0.2 | / | / | / | 4.7 | i
O=C(O)c1cccc(COCC(F)(F)C(F)F)c1 | 1.8 | 3.0 | + | -0.36 | -23.8 | i
Cc1cccc(N/C(N)=N/c2nc(CSc3ccc(Cl)cc3)cc(=O)[nH]2)c1 | 1.0 | / | / | 0.32 | 2.3 | i
O=C1C2C3C=CC(C3)C2C(=O)N1c1ccc(N2CCN(c3ccccn3)CC2)c([N+](=O)[O-])c1 (centres undefined) | 4.1 | 3.4 | i | -0.56 | -24.5 | /

High-throughput results deposited in PubChem by several laboratories.
